The target of data set [1] is Serine/threonine-protein kinase Nek11 (Homo sapiens) (UniProt Q8NG66). The data set can be described thus: Inhibition of human full length recombinant NEK11 assessed as residual activity at 1 uM using myelin basic protein as substrate incubated for 40 mins in presence of [gamma 33P]-ATP by radiometric scintillation counting assay relative to control. The gist of the method: (§1)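 Commercial radiometric panel of 50 kinases. Each recombinant human kinase was tested at a single compound concentration of 1 μM. ATP was set within 15 μM of the apparent Km for ATP for each kinase. Residual activity is relative to control and is the mean of two independent experiments.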

The target in data set [2] is MAP kinase-activated protein kinase 5 (Homo sapiens) (UniProt Q8IW41). The data set can be described thus: Inhibition of human full length PRAK assessed as residual activity at 1 uM using KKLRRTLSVA as substrate incubated for 40 mins in presence of [gamma 33P]-ATP by radiometric scintillation counting assay relative to control. The essentials: as §1
The species entered for data set [3] is Homo sapiens. The data set can be described thus: Inhibition of human full length recombinant CDK1/CyclinB assessed as residual activity at 1 uM using histone H1 as substrate incubated for 40 mins in presence of [gamma 33P]-ATP by radiometric scintillation counting assay relative to control. The essentials:
as §1

For data set [4], the target named is Serine/threonine-protein kinase Nek6 (Homo sapiens) (UniProt Q9HC98). The data set can be described thus: Inhibition of human NEK6 (2 to end residues) assessed as residual activity at 1 uM using FLAKSFGSPNRAYKK as substrate incubated for 40 mins in presence of [gamma 33P]-ATP by radiometric scintillation counting assay relative to control. The essentials:
as §1

The target of data set [5] is MAP kinase-activated protein kinase 2 (Homo sapiens) (UniProt P49137). Description: Inhibition of recombinant human MAPKAPK2 (46 to end residues) assessed as residual activity at 1 uM using KKLNRTLSVA as substrate incubated for 40 mins in presence of [gamma-33P]-ATP by radiometric scintillation counting method relative to control. The gist of the method: as §1
The target in data set [6] is Serine-protein kinase ATM (Homo sapiens) (UniProt Q13315). Description: Inhibition of human full length recombinant ATM assessed as residual activity at 1 uM using GST-cMyc-p53 as substrate incubated for 40 mins in presence of ATP by HTRF assay relative to control.
Sequence of Serine-protein kinase ATM (Homo sapiens) (Q13315 whole entry): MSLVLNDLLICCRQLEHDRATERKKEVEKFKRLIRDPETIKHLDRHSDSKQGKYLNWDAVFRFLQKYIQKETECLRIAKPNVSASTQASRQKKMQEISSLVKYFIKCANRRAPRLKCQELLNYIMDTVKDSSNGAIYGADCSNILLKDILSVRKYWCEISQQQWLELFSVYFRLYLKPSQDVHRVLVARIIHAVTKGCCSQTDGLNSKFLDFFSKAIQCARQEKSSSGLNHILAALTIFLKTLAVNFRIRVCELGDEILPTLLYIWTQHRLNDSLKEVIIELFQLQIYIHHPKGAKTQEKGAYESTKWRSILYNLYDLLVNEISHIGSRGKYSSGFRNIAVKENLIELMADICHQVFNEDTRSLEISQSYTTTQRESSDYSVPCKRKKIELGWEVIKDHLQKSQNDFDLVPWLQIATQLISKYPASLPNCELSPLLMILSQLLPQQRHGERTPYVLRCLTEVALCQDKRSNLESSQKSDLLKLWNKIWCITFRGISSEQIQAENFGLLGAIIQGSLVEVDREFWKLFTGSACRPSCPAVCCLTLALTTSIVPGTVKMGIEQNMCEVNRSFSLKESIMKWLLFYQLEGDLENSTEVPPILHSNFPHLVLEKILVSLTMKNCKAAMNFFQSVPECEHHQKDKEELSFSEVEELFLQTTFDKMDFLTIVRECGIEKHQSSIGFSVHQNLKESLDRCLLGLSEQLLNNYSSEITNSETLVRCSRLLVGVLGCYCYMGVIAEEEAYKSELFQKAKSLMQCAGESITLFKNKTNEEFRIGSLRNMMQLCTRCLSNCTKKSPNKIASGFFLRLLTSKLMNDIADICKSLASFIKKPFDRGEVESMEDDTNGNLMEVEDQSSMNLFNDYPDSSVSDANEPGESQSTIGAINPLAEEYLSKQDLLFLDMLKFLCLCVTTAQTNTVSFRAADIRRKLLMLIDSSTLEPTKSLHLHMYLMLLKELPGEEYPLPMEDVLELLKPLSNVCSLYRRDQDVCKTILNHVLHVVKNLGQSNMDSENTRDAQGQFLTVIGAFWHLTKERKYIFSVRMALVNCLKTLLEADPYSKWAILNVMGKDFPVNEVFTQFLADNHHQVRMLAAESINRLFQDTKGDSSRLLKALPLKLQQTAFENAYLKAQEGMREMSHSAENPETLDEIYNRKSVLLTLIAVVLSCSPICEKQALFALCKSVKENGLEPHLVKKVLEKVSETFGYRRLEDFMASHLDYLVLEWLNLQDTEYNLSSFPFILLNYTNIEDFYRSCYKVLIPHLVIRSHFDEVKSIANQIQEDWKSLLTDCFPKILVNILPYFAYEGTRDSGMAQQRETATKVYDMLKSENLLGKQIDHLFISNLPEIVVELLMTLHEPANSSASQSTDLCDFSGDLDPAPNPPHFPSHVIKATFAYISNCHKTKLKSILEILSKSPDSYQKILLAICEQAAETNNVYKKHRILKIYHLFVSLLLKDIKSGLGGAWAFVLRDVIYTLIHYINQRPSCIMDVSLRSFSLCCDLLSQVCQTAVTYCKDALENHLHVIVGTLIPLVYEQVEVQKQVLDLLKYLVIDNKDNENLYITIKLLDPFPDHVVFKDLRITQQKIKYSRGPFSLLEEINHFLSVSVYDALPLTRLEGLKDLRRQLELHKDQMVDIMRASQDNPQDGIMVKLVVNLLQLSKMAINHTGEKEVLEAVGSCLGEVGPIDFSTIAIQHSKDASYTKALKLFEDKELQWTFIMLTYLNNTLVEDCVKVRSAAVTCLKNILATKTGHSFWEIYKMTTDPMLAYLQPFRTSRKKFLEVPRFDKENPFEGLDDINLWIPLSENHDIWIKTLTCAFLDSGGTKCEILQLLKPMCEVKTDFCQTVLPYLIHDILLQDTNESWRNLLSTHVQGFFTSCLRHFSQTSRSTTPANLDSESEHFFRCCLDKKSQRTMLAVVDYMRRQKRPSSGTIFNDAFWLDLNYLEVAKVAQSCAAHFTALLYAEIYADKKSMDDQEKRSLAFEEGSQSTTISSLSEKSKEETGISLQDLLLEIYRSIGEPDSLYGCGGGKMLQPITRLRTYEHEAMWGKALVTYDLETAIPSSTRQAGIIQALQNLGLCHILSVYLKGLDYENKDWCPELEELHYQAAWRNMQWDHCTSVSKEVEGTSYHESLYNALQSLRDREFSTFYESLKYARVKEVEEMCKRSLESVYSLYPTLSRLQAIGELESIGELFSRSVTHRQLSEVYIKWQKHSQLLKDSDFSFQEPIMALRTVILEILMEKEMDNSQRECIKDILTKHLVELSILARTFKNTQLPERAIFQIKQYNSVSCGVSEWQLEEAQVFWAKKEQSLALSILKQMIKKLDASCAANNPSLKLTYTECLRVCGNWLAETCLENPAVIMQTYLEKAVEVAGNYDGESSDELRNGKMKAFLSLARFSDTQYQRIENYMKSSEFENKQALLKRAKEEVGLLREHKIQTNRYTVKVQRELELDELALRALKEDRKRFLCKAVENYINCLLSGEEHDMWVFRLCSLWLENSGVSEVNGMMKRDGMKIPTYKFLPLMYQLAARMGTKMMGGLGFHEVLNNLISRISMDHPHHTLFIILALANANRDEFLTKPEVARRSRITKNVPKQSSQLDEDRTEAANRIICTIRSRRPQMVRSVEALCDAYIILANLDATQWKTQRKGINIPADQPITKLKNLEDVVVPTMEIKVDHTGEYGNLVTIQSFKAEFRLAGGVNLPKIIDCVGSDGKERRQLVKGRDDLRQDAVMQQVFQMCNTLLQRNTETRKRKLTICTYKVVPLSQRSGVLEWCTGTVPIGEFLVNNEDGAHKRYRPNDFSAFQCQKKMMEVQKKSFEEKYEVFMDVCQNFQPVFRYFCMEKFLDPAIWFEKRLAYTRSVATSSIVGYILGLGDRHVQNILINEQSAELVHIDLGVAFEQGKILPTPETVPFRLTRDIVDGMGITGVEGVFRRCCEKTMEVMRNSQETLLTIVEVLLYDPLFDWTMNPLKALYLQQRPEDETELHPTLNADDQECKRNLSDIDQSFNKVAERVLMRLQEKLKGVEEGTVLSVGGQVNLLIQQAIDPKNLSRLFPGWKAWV
Data set [7] addresses Serine/threonine-protein kinase tousled-like 1 (Homo sapiens) (UniProt Q9UKI8). The data set can be described thus: Inhibition of human full length recombinant TLK1 assessed as residual activity at 1 uM using casein as substrate incubated for 40 mins in presence of [gamma 33P]-ATP by radiometric scintillation counting assay relative to control. The essentials:
as §1

The target in data set [8] is Mitogen-activated protein kinase 14 (Homo sapiens) (UniProt Q16539). Description: Inhibition of recombinant human full length SAPK2a assessed as residual activity at 1 uM using myelin basic protein as substrate measured after 40 mins in presence of [gamma33P]ATP by scintillation counting method relative to control. The essentials: as §1
In data set [9] the target is Serine/threonine-protein kinase 4 (Homo sapiens) (UniProt Q13043). Description: Inhibition of human full length recombinant MST1 assessed as residual activity at 1 uM using KKSRGDYMTMQIG as substrate incubated for 40 mins in presence of [gamma 33P]-ATP by radiometric scintillation counting assay relative to control. The gist of the method:
as §1

The species entered for data set [10] is Homo sapiens. The data set can be described thus: Inhibition of human full length recombinant CDK2/cyclinE assessed as residual activity at 1 uM using histone H1 as substrate incubated for 40 mins in presence of [gamma 33P]-ATP by radiometric scintillation counting assay relative to control. The essentials: as §1
In data set [11] the target is Calcium/calmodulin-dependent protein kinase type 1G (Homo sapiens) (UniProt Q96NX5). The data set can be described thus: Inhibition of recombinant full length human CaMK1gamma assessed as residual activity at 1 uM using KKLRRTLSFAEPG as substrate incubated for 40 mins in presence of [gamma-33ATP] by radiometric scintillation counting analysis relative to control. The essentials:
as §1

The target of data set [12] is Protein kinase C alpha type (Homo sapiens) (UniProt P17252). The data set can be described thus: Inhibition of recombinant human full length PKCalpha assessed as residual activity at 1 uM using histone H1 as substrate measured after 40 mins in presence of [gamma33P]ATP by radiometric scintillation counting method relative to control. The gist of the method: as §1

Data set [13] is described as follows: Solubility of the compound in E3 medium with DMSO incubated for 24 hrs by DAD-HPLC based shake flask method. Format: physicochemical. The gist of the method:
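Shake-flask solubility: saturated solution in E3-medium shaken 24 h at 25 °C, then HPLC-DAD at 280 nm. Concentration read by interpolation from a calibration series of 1–100 μM standards in acetonitrile, prepared from a 10 mM DMSO stock. Triplicate.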

Data set [14] deals with Phosphatidylinositol 4,5-bisphosphate 3-kinase catalytic subunit alpha isoform (Homo sapiens) (UniProt P42336). The data set can be described thus: Inhibition of human full length recombinant PI3Kalpha assessed as residual activity at 1 uM using phosphatidylinositol 4,5-bisphosphate as substrate incubated for 40 mins in presence of ATP by HTRF assay relative to control.
Sequence of Phosphatidylinositol 4,5-bisphosphate 3-kinase catalytic subunit alpha isoform (Homo sapiens) (P42336 whole entry, canonical isoform): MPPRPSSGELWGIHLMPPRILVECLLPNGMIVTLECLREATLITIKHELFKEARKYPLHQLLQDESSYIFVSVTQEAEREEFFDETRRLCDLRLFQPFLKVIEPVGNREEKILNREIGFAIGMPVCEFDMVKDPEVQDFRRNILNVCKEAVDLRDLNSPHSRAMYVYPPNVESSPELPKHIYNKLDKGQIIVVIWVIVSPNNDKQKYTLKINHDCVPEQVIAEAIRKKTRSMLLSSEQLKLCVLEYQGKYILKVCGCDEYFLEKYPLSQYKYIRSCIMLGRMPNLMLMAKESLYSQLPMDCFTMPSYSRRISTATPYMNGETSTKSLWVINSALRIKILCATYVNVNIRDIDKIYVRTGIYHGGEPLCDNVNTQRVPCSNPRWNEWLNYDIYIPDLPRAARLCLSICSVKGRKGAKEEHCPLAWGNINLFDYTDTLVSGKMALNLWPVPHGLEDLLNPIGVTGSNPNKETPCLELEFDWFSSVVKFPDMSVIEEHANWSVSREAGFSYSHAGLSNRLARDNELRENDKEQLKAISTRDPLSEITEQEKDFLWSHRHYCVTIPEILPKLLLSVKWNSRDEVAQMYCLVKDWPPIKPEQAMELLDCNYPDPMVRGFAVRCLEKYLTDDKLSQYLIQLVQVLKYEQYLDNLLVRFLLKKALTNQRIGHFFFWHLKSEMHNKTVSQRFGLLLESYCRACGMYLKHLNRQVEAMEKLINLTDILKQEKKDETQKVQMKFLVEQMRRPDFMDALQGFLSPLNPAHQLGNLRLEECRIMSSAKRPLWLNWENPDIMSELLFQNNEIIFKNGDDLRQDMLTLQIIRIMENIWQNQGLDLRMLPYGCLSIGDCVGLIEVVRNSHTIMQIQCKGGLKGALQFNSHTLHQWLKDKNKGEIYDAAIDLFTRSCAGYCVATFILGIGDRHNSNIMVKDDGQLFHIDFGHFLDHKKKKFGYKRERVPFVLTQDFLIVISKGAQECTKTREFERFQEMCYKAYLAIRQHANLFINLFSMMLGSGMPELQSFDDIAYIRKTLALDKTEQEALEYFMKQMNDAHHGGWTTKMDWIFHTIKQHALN

For data set [15], the target named is Tyrosine-protein kinase Lyn (Homo sapiens) (UniProt P07948). Description: Inhibition of recombinant human Lyn assessed as residual activity at 1 uM using poly(Glu, Tyr) 4:1 as substrate after 40 mins in presence of [gamma-33ATP] by scintillation counting based radiometry assay relative to control. The gist of the method: as §1
Data set [16] has as its target Serine/threonine-protein kinase Nek3 (Homo sapiens) (UniProt P51956). The data set can be described thus: Inhibition of recombinant full-length human NEK3 assessed as residual activity at 1 uM using myelin basic protein as substrate measured after 40 mins in presence of [gamma33P]ATP by radiometric scintillation counting method relative to control. The essentials: as §1

Data set [17] deals with Protein kinase C eta type (Homo sapiens) (UniProt P24723). Description: Inhibition of recombinant human full length PKCeta (2 to end residues) assessed as residual activity at 1 uM using ERMRPRKRQGSVRRRV as substrate incubated for 40 mins in presence of [gamma-33P]-ATP by scintillation counting method relative to control. The essentials: as §1
Data set [18] relates to RAF proto-oncogene serine/threonine-protein kinase (Homo sapiens), P04049 [Y340D,Y341D]. The data set can be described thus: Inhibition of human c-Raf (Raf-1) Y340D/Y341D mutant (306 to end) as residual activity at 1 uM using inactive MEK1 as substrate incubated for 40 mins in presence of [gamma 33P]-ATP by radiometric scintillation counting assay relative to control. The gist of the method:
as §1

The target in data set [19] is Inhibitor of nuclear factor kappa-B kinase subunit alpha (Homo sapiens) (UniProt O15111). The data set can be described thus: Inhibition of human full length recombinant IKKalpha assessed as residual activity at 1 uM using peptide as substrate incubated for 40 mins in presence of [gamma 33P]-ATP by radiometric scintillation counting assay relative to control. The gist of the method: as §1
Sequence of Inhibitor of nuclear factor kappa-B kinase subunit alpha (Homo sapiens) (O15111 whole entry): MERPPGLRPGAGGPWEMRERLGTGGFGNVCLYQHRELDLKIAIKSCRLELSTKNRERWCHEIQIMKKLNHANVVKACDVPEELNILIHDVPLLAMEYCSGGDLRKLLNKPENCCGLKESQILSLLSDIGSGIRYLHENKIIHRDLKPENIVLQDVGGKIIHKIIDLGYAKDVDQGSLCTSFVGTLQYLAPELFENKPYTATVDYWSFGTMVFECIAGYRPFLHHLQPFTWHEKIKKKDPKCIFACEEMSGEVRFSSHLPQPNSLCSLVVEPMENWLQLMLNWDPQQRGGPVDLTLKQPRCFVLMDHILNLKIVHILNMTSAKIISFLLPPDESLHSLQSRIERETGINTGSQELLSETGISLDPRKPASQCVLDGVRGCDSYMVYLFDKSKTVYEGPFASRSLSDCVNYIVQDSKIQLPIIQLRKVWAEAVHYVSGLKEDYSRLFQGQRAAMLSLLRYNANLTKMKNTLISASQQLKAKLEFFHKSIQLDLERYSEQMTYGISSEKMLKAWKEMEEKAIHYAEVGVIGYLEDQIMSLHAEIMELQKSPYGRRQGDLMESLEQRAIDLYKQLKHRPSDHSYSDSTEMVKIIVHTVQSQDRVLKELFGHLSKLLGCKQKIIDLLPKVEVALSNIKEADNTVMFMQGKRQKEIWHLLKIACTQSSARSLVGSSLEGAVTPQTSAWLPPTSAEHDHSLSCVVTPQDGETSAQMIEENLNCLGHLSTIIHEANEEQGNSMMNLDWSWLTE

In data set [20] the target is CDK6/cyclin D3 (Homo sapiens) (UniProt P30281+Q00534). Description: Inhibition of human full length recombinant CDK6/CyclinD3 assessed as residual activity at 1 uM using histone H1 as substrate incubated for 40 mins in presence of [gamma 33P]-ATP by radiometric scintillation counting assay relative to control. Format: protein-complex assay. The essentials:
as §1

Data set [21] is described as follows: Toxicity in wild-type Zebrafish embryos assessed as effect on body curvature at 0.05 to 30 uM measured upto 120 hrs. Further details: species or system Danio rerio. The conditions noted are these: in vivo, dose 0.05-30 µM. The essentials:
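Wild-type embryos, 15 per group with intact chorions, dosed at 6 hpf with 0.05–30 μM final concentrations in E3, diluted from a DMSO stock. Survival checked every 24 h by heartbeat over 120 h, and phenotypes assessed visually. At least triplicate, 5 replicates at 30 μM.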

SMILES strings stand for the structures. Converted amounts (≈) assume the structure as drawn.

Here are results for one molecule from ChEMBL document CHEMBL5154713, “Illuminating a Dark Kinase: Structure-Guided Design, Synthesis, and Evaluation of a Potent Nek1 Inhibitor and Its Effects on the Embryonic Zebrafish Pronephros” (J Med Chem, 2022).

With `O=S(=O)(N[C@@H](CO)Cc1c[nH]c2ccccc12)c1ccc(-c2ccnc3[nH]ccc23)cc1`, the Activity (in [1]; in data set [2]; in the data set listed under Homo sapiens [3]; in data set [4]; in [5]; in [6]) was greater than 75% in each case. Further, the Activity (in data set [7]; in data set [8]; in data set [9]; in the data set filed under Homo sapiens [10]; in data set [11]; in [12]) was greater than 75% in each case. The Activity in data set [14] is greater than 75%; in data set [15], greater than 75%; in data set [16], greater than 75%; in [17], greater than 75%; in data set [18] it was greater than 75%; in data set [19] it was less than 75%. In addition, the Activity is greater than 75% in data set [20] and “Non-Toxic” in [21]. In data set [13], this molecule came in with a solubility at 24 h of 13.9 µg/mL (≈ 31.1 µM).
